In ChEMBL document CHEMBL1806388, “3-(3-Phenoxybenzyl)amino-β-carboline: a novel antitumor drug targeting α-tubulin” (Bioorg Med Chem Lett, 2011):
Activity calls are given as the source filed them. The calls are words filed in the database; no cut-off is given here.

Assays:
[1] = Cytotoxicity against human HeLaS3 cells after 24 to 72 hrs by MTT assay; assay type: functional, cell-based; conditions: HeLa S3
How it was run: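 Growth inhibition of HeLa S-3 cells measured by MTT assay; IC50 taken as the drug concentration inhibiting cell growth by 50%. Values are mean ± S.D. of four independent experiments, each run in triplicate.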

[2] = test system: HeLa S3; experiment: Induction of apoptosis in human HeLaS3 cells assessed as chromatin condensation at 150 to 1000 nM after 48 hrs using Hoechst 33342 staining by confocal laser microscopic analysis; assay type: functional, cell-based
How it was run: (§1)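 HeLa S-3 cells treated with 0, 150, 300 or 1000 nM for 48 h, then nuclei stained with Hoechst 33342 and examined by fluorescence microscopy for chromatin condensation and fragmented nuclei.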

[3] = test system: HeLa S3; experiment: Induction of apoptosis in human HeLaS3 cells assessed as fragmented nuclei at 150 to 1000 nM after 48 hrs using Hoechst 33342 staining by confocal laser microscopic analysis; assay type: functional, cell-based; how it was run: as §1
[4] = test system: HeLa S3; experiment: Induction of apoptosis in human HeLaS3 cells assessed as DNA fragmentation at 150 to 1000 nM after 48 hrs by electrophoresis analysis; assay type: functional, cell-based
How it was run: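 HeLa S-3 cells exposed to 0–1000 nM for 48 h; genomic DNA extracted and run on a 2% agarose gel next to a 100 bp ladder to look for fragmentation.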

[5] = test system: HeLa S3; experiment: Induction of apoptosis in human HeLaS3 cells assessed as increase of activated caspase 3 level by Western blot analysis; assay type: functional, cell-based; conditions: TDE = time-dependent effect
How it was run: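 Cleaved caspase-3 detected by Western blot of HeLa S-3 cell extracts after 6, 12, 24 or 48 h treatment; untreated extract as control, β-actin as loading control.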

[6] = species: Homo sapiens; experiment: Binding affinity to enolase in human HeLaS3 whole cell extract by MALDI/TOF-MS nalaysis
[7] = species: Homo sapiens; experiment: Binding affinity to alpha-tubulin in human HeLaS3 whole cell extract by MALDI/TOF-MS nalaysis
[8] = Cell cycle arrest in human HeLaS3 cells assessed as accumulation at S phase at 150 nM after 12 hrs using propidium iodide staining by flow cytometry (reference value: 19.62%); conditions: HeLa S3
[9] = Cell cycle arrest in human HeLaS3 cells assessed as accumulation at S phase at 150 nM after 24 hrs using propidium iodide staining by flow cytometry (reference value: 19.62%); conditions: HeLa S3
[10] = Cell cycle arrest in human HeLaS3 cells assessed as accumulation at S phase at 150 nM after 36 hrs using propidium iodide staining by flow cytometry (reference value: 19.62%); conditions: HeLa S3
[11] = Cell cycle arrest in human HeLaS3 cells assessed as accumulation at S phase at 150 nM after 48 hrs using propidium iodide staining by flow cytometry (reference value: 19.62%); conditions: HeLa S3
[12] = Cell cycle arrest in human HeLaS3 cells assessed as accumulation at G1 phase at 150 nM after 12 hrs using propidium iodide staining by flow cytometry (reference value: 56.42%); conditions: HeLa S3
[13] = Cell cycle arrest in human HeLaS3 cells assessed as accumulation at G1 phase at 150 nM after 24 hrs using propidium iodide staining by flow cytometry (reference value: 56.42%); conditions: HeLa S3
[14] = Cell cycle arrest in human HeLaS3 cells assessed as accumulation at G1 phase at 150 nM after 36 hrs using propidium iodide staining by flow cytometry (reference value: 56.42%); conditions: HeLa S3
[15] = Cell cycle arrest in human HeLaS3 cells assessed as accumulation at G1 phase at 150 nM after 48 hrs using propidium iodide staining by flow cytometry (reference value: 56.42%); conditions: HeLa S3
[16] = Cell cycle arrest in human HeLaS3 cells assessed as accumulation at G2/M phase at 150 nM after 12 hrs using propidium iodide staining by flow cytometry (reference value: 22.45%); conditions: HeLa S3
[17] = Cell cycle arrest in human HeLaS3 cells assessed as accumulation at G2/M phase at 150 nM after 24 hrs using propidium iodide staining by flow cytometry (reference value: 22.45%); conditions: HeLa S3
[18] = Cell cycle arrest in human HeLaS3 cells assessed as accumulation at G2/M phase at 150 nM after 36 hrs using propidium iodide staining by flow cytometry (reference value: 22.45%); conditions: HeLa S3
[19] = Cell cycle arrest in human HeLaS3 cells assessed as accumulation at G2/M phase at 150 nM after 48 hrs using propidium iodide staining by flow cytometry (reference value: 22.45%); conditions: HeLa S3
[20] = Cell cycle arrest in human HeLaS3 cells assessed as accumulation at sub-G1 phase at 150 nM after 12 hrs using propidium iodide staining by flow cytometry (reference value: 1.51%); conditions: HeLa S3
[21] = Cell cycle arrest in human HeLaS3 cells assessed as accumulation at sub-G1 phase at 150 nM after 24 hrs using propidium iodide staining by flow cytometry (reference value: 1.51%); conditions: HeLa S3
[22] = Cell cycle arrest in human HeLaS3 cells assessed as accumulation at sub-G1 phase at 150 nM after 36 hrs using propidium iodide staining by flow cytometry (reference value: 1.51%); conditions: HeLa S3
[23] = Cell cycle arrest in human HeLaS3 cells assessed as accumulation at sub-G1 phase at 150 nM after 48 hrs using propidium iodide staining by flow cytometry (reference value: 1.51%); conditions: HeLa S3

`c1ccc(CNc2nccc3c2[nH]c2ccccc23)cc1` gave an IC50 [1] of 24 µM.

`COc1cccc(CNc2cc3c(cn2)[nH]c2ccccc23)c1OC` showed an IC50 [1] of 3.2 µM.

Compound `Cc1ccc(CNc2nccc3c2[nH]c2ccccc23)cc1` has an IC50 [1] of 26 µM.

`Oc1ccc(CNc2cc3c(cn2)[nH]c2ccccc23)cc1` gave an IC50 [1] of 1.7 µM.

`Clc1cccc(CNc2cc3c(cn2)[nH]c2ccccc23)c1` gave an IC50 [1] of 0.83 µM.

Compound `c1ccc(COc2cccc(CNc3cc4c(cn3)[nH]c3ccccc34)c2)cc1` has an IC50 [1] of 0.38 µM.

In the case of `Clc1ccccc1CNc1cc2c(cn1)[nH]c1ccccc12`, the IC50 [1] is reported as 1 µM.

Compound `O=[N+]([O-])c1ccccc1CNc1cc2c(cn1)[nH]c1ccccc12` has an IC50 [1] of 14 µM.

`Clc1ccc(CNc2nccc3c2[nH]c2ccccc23)cc1` gave an IC50 [1] of 18 µM.

With `Cc1cccc(CNc2nccc3c2[nH]c2ccccc23)c1` the IC50 [1] was 22 µM.

For `c1ccc(-c2ccc(CNc3cc4c(cn3)[nH]c3ccccc34)cc2)cc1`, the IC50 [1] was > 30 µM.

Work on `FC(F)(F)c1cccc(CNc2cc3c(cn2)[nH]c2ccccc23)c1` yielded an IC50 [1] of 3.1 µM.

For `Oc1ccccc1CNc1nccc2c1[nH]c1ccccc12`, the IC50 [1] was 19 µM.

With `c1ccc(Oc2cccc(CNc3cc4c(cn3)[nH]c3ccccc34)c2)cc1` the IC50 [1] was 0.074 µM, the Activity [2] was “Active” and the Activity [3] was “Active”. For the same compound, the Activity [4] was “Active”, the Activity [5] was “tde” and the Activity [6] was “Active”. For the same compound, the Activity [7] was “Active”, the Activity [8] was 15.4% and the Activity [9] was 15.9%. It also gave an Activity [10] of 15.6%, an Activity [11] of 20.2% and an Activity [12] of 8.4%. The Activity [13] was 21.2%, the Activity [14] was 19% and the Activity [15] was 18.4%. It also gave an Activity [16] of 65.9%, an Activity [17] of 30% and an Activity [18] of 19.2%. The Activity [19] was 9.52%, the Activity [20] was 9.72% and the Activity [21] was 32.7%. The Activity [22] was 43.5% and the Activity [23] was 50.1%.

Work on `COc1cc(CNc2cc3c(cn2)[nH]c2ccccc23)cc(OC)c1OC` yielded an IC50 [1] of 0.22 µM.

For `Clc1ccc(CNc2cc3c(cn2)[nH]c2ccccc23)cc1`, the IC50 [1] was 6.1 µM.

Work on `c1ccc(Oc2ccc(CNc3nccc4c3[nH]c3ccccc34)cc2)cc1` yielded an IC50 [1] of 15 µM.

Compound `Clc1ccc(CNc2nccc3c2[nH]c2ccccc23)cc1Cl` has an IC50 [1] of 20 µM.

For `Cc1ccc(CNc2cc3c(cn2)[nH]c2ccccc23)cc1`, the IC50 [1] was 6.2 µM.

`COc1ccccc1CNc1cc2c(cn1)[nH]c1ccccc12` showed an IC50 [1] of 0.8 µM.

In the case of `Oc1ccccc1CNc1cc2c(cn1)[nH]c1ccccc12`, the IC50 [1] is reported as 28 µM.

For `Oc1cccc(CNc2cc3c(cn2)[nH]c2ccccc23)c1`, the IC50 [1] was 0.92 µM.

Work on `FC(F)(F)c1ccc(CNc2cc3c(cn2)[nH]c2ccccc23)cc1` yielded an IC50 [1] of 47 µM.

`COc1ccc(CNc2cc3c(cn2)[nH]c2ccccc23)c(OC)c1OC` gave an IC50 [1] of 4 µM.

For `FC(F)(F)c1ccccc1CNc1cc2c(cn1)[nH]c1ccccc12`, the IC50 [1] was 6.7 µM.

In the case of `COc1ccc(CNc2cc3c(cn2)[nH]c2ccccc23)cc1OC`, the IC50 [1] is reported as > 100 µM.

For `COc1cccc(CNc2nccc3c2[nH]c2ccccc23)c1`, the IC50 [1] was 24 µM.

Compound `COc1ccc(CNc2cc3c(cn2)[nH]c2ccccc23)c(OC)c1` has an IC50 [1] of 4.8 µM.

In the case of `COc1cc(CNc2cc3c(cn2)[nH]c2ccccc23)cc(OC)c1`, the IC50 [1] is reported as 1.7 µM.

Compound `c1ccc(Oc2cccc(CNc3nccc4c3[nH]c3ccccc34)c2)cc1` has an IC50 [1] of 2.3 µM.

For `O=[N+]([O-])c1cccc(CNc2cc3c(cn2)[nH]c2ccccc23)c1`, the IC50 [1] was > 30 µM.

With `COc1ccc(CNc2cc3c(cn2)[nH]c2ccccc23)cc1` the IC50 [1] was 20 µM.

Work on `COc1cccc(OC)c1CNc1cc2c(cn1)[nH]c1ccccc12` yielded an IC50 [1] of 2.3 µM.

Work on `COc1cccc(CNc2cc3c(cn2)[nH]c2ccccc23)c1` yielded an IC50 [1] of 0.79 µM.

In the case of `COc1ccc(OC)c(CNc2cc3c(cn2)[nH]c2ccccc23)c1`, the IC50 [1] is reported as 6.1 µM.

For `Clc1ccccc1CNc1nccc2c1[nH]c1ccccc12`, the IC50 [1] was 19 µM.

`Cc1ccccc1CNc1nccc2c1[nH]c1ccccc12` gave an IC50 [1] of 13 µM.

`Cc1ccccc1CNc1cc2c(cn1)[nH]c1ccccc12` gave an IC50 [1] of 0.3 µM.

Work on `COc1ccc(CNc2nccc3c2[nH]c2ccccc23)cc1` yielded an IC50 [1] of 22 µM.

With `Clc1cccc(CNc2nccc3c2[nH]c2ccccc23)c1` the IC50 [1] was 20 µM.

With `Cc1cccc(CNc2cc3c(cn2)[nH]c2ccccc23)c1` the IC50 [1] was 0.21 µM.

In the case of `c1ccc(CNc2cc3c(cn2)[nH]c2ccccc23)cc1`, the IC50 [1] is reported as 0.11 µM.

Compound `COc1ccccc1CNc1nccc2c1[nH]c1ccccc12` has an IC50 [1] of 15 µM.

Compound `c1ccc(Oc2ccc(CNc3cc4c(cn3)[nH]c3ccccc34)cc2)cc1` has an IC50 [1] of 1.2 µM.

In the case of `c1ccc(-c2ccccc2CNc2cc3c(cn2)[nH]c2ccccc23)cc1`, the IC50 [1] is reported as 3 µM.
